Laboratory results published in ChEMBL document CHEMBL2331384, “Synthesis, crystal structure and antibacterial activity of new highly functionalized ionic compounds based on the imidazole nucleus” (2013).
The source made the active and inactive calls. The calls are words filed in the database; no cut-off is given here.

Legend:
Salmonella typhimurium [1] = experiment: Antimicrobial activity against Salmonella typhimurium ATCC 07095 at 100 ug after overnight incubation by disk-diffusion method; format: functional, organism-based; details: Salmonella enterica subsp. enterica serovar Typhimurium
Staphylococcus aureus [2] = experiment: Antimicrobial activity against Staphylococcus aureus ATTC-25923 at 100 ug after overnight incubation by disk-diffusion method; format: functional, organism-based
Escherichia coli [3] = experiment: Antimicrobial activity against Escherichia coli ATTC-25922 at 100 ug after overnight incubation by disk-diffusion method; format: functional, organism-based
Pseudomonas aeruginosa [4] = experiment: Antimicrobial activity against Pseudomonas aeruginosa ATCC 27853 at 200 ug after overnight incubation by disk-diffusion method; format: functional; details: for zone of inhibition at 200 µg/disc: read-out: DIZ
Method in brief: (§1)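 Bacterial suspension spread over a Mueller–Hinton agar surface. 6 mm paper disks each loaded with 200 µg of compound dissolved in DMSO were placed on the agar. Plates were incubated overnight at 37 °C, and inhibition zone diameters were measured with a ruler in mm.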

Staphylococcus aureus [5] = experiment: Antimicrobial activity against Staphylococcus aureus ATTC-25923 at 200 ug after overnight incubation by disk-diffusion method; format: functional; details: for zone of inhibition at 200 µg/disc: read-out: DIZ; method in brief: as §1
Salmonella typhimurium [6] = experiment: Antimicrobial activity against Salmonella typhimurium ATCC 07095 at 200 ug after overnight incubation by disk-diffusion method; format: functional; details: for diameter of the inhibition zone (DIZ): Salmonella enterica subsp. enterica serovar Typhimurium; for zone of inhibition at 200 µg/disc: Salmonella enterica, read-out: DIZ; method in brief: as §1
Escherichia coli [7] = experiment: Antimicrobial activity against Escherichia coli ATTC-25922 at 200 ug after overnight incubation by disk-diffusion method; format: functional; details: for zone of inhibition at 200 µg/disc: read-out: DIZ; method in brief: as §1
Salmonella typhimurium [8] = experiment: Antimicrobial activity against Salmonella typhimurium ATCC 07095 after 1 day by agar dilution method; format: functional, Salmonella enterica subsp. enterica serovar Typhimurium; details: Salmonella enterica, ATCC 07095, 24 h
Method in brief: (§2)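 Inoculum was an overnight broth culture diluted to about 10^6 cell/mL. MIC (µg/mL) was determined by a standardized agar dilution technique after 1 day of exposure.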

Pseudomonas aeruginosa [9] = experiment: Antimicrobial activity against Pseudomonas aeruginosa ATCC 27853 after 1 day by agar dilution method; format: functional; details: ATCC 27853, 24 h; method in brief: as §2
Staphylococcus aureus [10] = experiment: Antimicrobial activity against Staphylococcus aureus ATTC-25923 after 1 day by agar dilution method; format: functional; details: ATTC-25923, 24 h; method in brief: as §2
Escherichia coli [11] = experiment: Antimicrobial activity against Escherichia coli ATTC-25922 after 1 day by agar dilution method; format: functional; details: ATTC-25922, 24 h; method in brief: as §2

In the case of SPIRAMYCIN, the zone of inhibition (Salmonella typhimurium [1]) is reported as 9 mm, the zone of inhibition (Staphylococcus aureus [2]) is reported as 22 mm and the zone of inhibition (Escherichia coli [3]) is reported as 9 mm.
In the case of Cn1c[n+](CC(=O)c2ccccc2)cc1[N+](=O)[O-].[Br-], the zone of inhibition at 200 µg/disc (Pseudomonas aeruginosa [4]) is reported as 9 mm, the “diameter of the inhibition zone (DIZ)” value (Staphylococcus aureus [5]) is reported as “inactive” and the “diameter of the inhibition zone (DIZ)” value (Salmonella typhimurium [6]) is reported as “inactive”. For the same molecule, the “diameter of the inhibition zone (DIZ)” value (Escherichia coli [7]) was “inactive”, the MIC (Salmonella typhimurium [8]) was 12.5 µg/mL and the MIC (Pseudomonas aeruginosa [9]) was 12.5 µg/mL. It also gave an MIC (Staphylococcus aureus [10]) greater than 250 µg/mL and an MIC (Escherichia coli [11]) of 12.5 µg/mL.
For Cc1n(C)c(Br)c(Br)[n+]1CC(=O)c1ccccc1.[Br-], the zone of inhibition at 200 µg/disc (Pseudomonas aeruginosa [4]) was 9 mm, the zone of inhibition at 200 µg/disc (Staphylococcus aureus [5]) was 7 mm and the zone of inhibition at 200 µg/disc (Salmonella typhimurium [6]) was 7 mm. It also gave a zone of inhibition at 200 µg/disc (Escherichia coli [7]) of 9 mm, an MIC (Salmonella typhimurium [8]) greater than 250 µg/mL and an MIC (Pseudomonas aeruginosa [9]) of 150 µg/mL. The MIC (Staphylococcus aureus [10]) was greater than 250 µg/mL and the MIC (Escherichia coli [11]) was 12.5 µg/mL.
Cc1n(C)c(I)c(I)[n+]1CC(=O)c1ccccc1.[Br-] gave a zone of inhibition at 200 µg/disc (Pseudomonas aeruginosa [4]) of 9 mm, a zone of inhibition at 200 µg/disc (Staphylococcus aureus [5]) of 15 mm and a zone of inhibition at 200 µg/disc (Salmonella typhimurium [6]) of 8 mm. It also gave a zone of inhibition at 200 µg/disc (Escherichia coli [7]) of 9 mm, an MIC (Salmonella typhimurium [8]) of 25 µg/mL and an MIC (Pseudomonas aeruginosa [9]) of 12.5 µg/mL. For the same molecule, the MIC (Staphylococcus aureus [10]) was greater than 250 µg/mL and the MIC (Escherichia coli [11]) was 12.5 µg/mL.
With Cn1c(Br)c(Br)[n+](CC(=O)c2ccccc2)c1CO.[Br-] the zone of inhibition at 200 µg/disc (Pseudomonas aeruginosa [4]) was 9 mm, the zone of inhibition at 200 µg/disc (Staphylococcus aureus [5]) was 7 mm and the “diameter of the inhibition zone (DIZ)” value (Salmonella typhimurium [6]) was “inactive”. The zone of inhibition at 200 µg/disc (Escherichia coli [7]) was 7 mm, the MIC (Salmonella typhimurium [8]) was greater than 250 µg/mL and the MIC (Pseudomonas aeruginosa [9]) was 50 µg/mL. For the same molecule, the MIC (Staphylococcus aureus [10]) was greater than 250 µg/mL and the MIC (Escherichia coli [11]) was 25 µg/mL.
In the case of CCOC(=O)C[n+]1c(Br)c(Br)n(C)c1CO.[Br-], the zone of inhibition at 200 µg/disc (Pseudomonas aeruginosa [4]) is reported as 7 mm, the “diameter of the inhibition zone (DIZ)” value (Staphylococcus aureus [5]) is reported as “inactive” and the “diameter of the inhibition zone (DIZ)” value (Salmonella typhimurium [6]) is reported as “inactive”. For the same molecule, the zone of inhibition at 200 µg/disc (Escherichia coli [7]) was 7 mm, the MIC (Salmonella typhimurium [8]) was greater than 250 µg/mL and the MIC (Pseudomonas aeruginosa [9]) was 25 µg/mL. It also gave an MIC (Staphylococcus aureus [10]) greater than 250 µg/mL and an MIC (Escherichia coli [11]) of 150 µg/mL.
In the case of CCOC(=O)C[n+]1cn(C)c(I)c1I.[Br-], the zone of inhibition at 200 µg/disc (Pseudomonas aeruginosa [4]) is reported as 9 mm, the “diameter of the inhibition zone (DIZ)” value (Staphylococcus aureus [5]) is reported as “inactive” and the “diameter of the inhibition zone (DIZ)” value (Salmonella typhimurium [6]) is reported as “inactive”. The “diameter of the inhibition zone (DIZ)” value (Escherichia coli [7]) was “inactive”, the MIC (Salmonella typhimurium [8]) was 50 µg/mL and the MIC (Pseudomonas aeruginosa [9]) was 6.2 µg/mL. For the same molecule, the MIC (Staphylococcus aureus [10]) was 250 µg/mL and the MIC (Escherichia coli [11]) was 6.2 µg/mL.
In the case of Cn1c(Br)c(Br)[n+](CC(=O)c2ccccc2)c1-c1ccccc1.[Br-], the zone of inhibition at 200 µg/disc (Pseudomonas aeruginosa [4]) is reported as 8 mm, the zone of inhibition at 200 µg/disc (Staphylococcus aureus [5]) is reported as 12 mm and the zone of inhibition at 200 µg/disc (Salmonella typhimurium [6]) is reported as 7 mm. It also gave a zone of inhibition at 200 µg/disc (Escherichia coli [7]) of 9 mm, an MIC (Salmonella typhimurium [8]) of 150 µg/mL and an MIC (Pseudomonas aeruginosa [9]) of 50 µg/mL. It also gave an MIC (Staphylococcus aureus [10]) of 250 µg/mL and an MIC (Escherichia coli [11]) of 50 µg/mL.
For CCOC(=O)C[n+]1c(Br)c(Br)n(C)c1C.[Br-], the “diameter of the inhibition zone (DIZ)” value (Pseudomonas aeruginosa [4]) was “inactive”, the zone of inhibition at 200 µg/disc (Staphylococcus aureus [5]) was 10 mm and the “diameter of the inhibition zone (DIZ)” value (Salmonella typhimurium [6]) was “inactive”. The “diameter of the inhibition zone (DIZ)” value (Escherichia coli [7]) was “inactive”, the MIC (Salmonella typhimurium [8]) was greater than 250 µg/mL and the MIC (Pseudomonas aeruginosa [9]) was 250 µg/mL. The MIC (Staphylococcus aureus [10]) was greater than 250 µg/mL and the MIC (Escherichia coli [11]) was 25 µg/mL.
Work on Cc1n(C)c([N+](=O)[O-])c[n+]1CC(=O)c1ccccc1.[Br-] yielded a zone of inhibition at 200 µg/disc (Pseudomonas aeruginosa [4]) of 10 mm, a zone of inhibition at 200 µg/disc (Staphylococcus aureus [5]) of 9 mm and a zone of inhibition at 200 µg/disc (Salmonella typhimurium [6]) of 7 mm. It also gave a zone of inhibition at 200 µg/disc (Escherichia coli [7]) of 9 mm, an MIC (Salmonella typhimurium [8]) of 50 µg/mL and an MIC (Pseudomonas aeruginosa [9]) greater than 250 µg/mL. For the same molecule, the MIC (Staphylococcus aureus [10]) was greater than 250 µg/mL and the MIC (Escherichia coli [11]) was 50 µg/mL.
For CCOC(=O)C[n+]1c(Br)c(Br)n(C)c1-c1ccccc1.[Br-], the zone of inhibition at 200 µg/disc (Pseudomonas aeruginosa [4]) was 7 mm, the zone of inhibition at 200 µg/disc (Staphylococcus aureus [5]) was 9 mm and the zone of inhibition at 200 µg/disc (Salmonella typhimurium [6]) was 7 mm. For the same molecule, the “diameter of the inhibition zone (DIZ)” value (Escherichia coli [7]) was “inactive”, the MIC (Salmonella typhimurium [8]) was 25 µg/mL and the MIC (Pseudomonas aeruginosa [9]) was 25 µg/mL. For the same molecule, the MIC (Staphylococcus aureus [10]) was greater than 250 µg/mL and the MIC (Escherichia coli [11]) was 50 µg/mL.
For CCOC(=O)C[n+]1c(I)c(I)n(C)c1C.[Br-], the zone of inhibition at 200 µg/disc (Pseudomonas aeruginosa [4]) was 9 mm, the “diameter of the inhibition zone (DIZ)” value (Staphylococcus aureus [5]) was “inactive” and the “diameter of the inhibition zone (DIZ)” value (Salmonella typhimurium [6]) was “inactive”. For the same molecule, the “diameter of the inhibition zone (DIZ)” value (Escherichia coli [7]) was “inactive”, the MIC (Salmonella typhimurium [8]) was greater than 250 µg/mL and the MIC (Pseudomonas aeruginosa [9]) was 25 µg/mL. It also gave an MIC (Staphylococcus aureus [10]) greater than 250 µg/mL and an MIC (Escherichia coli [11]) of 25 µg/mL.
For Cn1c[n+](CC(=O)c2ccccc2)c(I)c1I.[Br-], the zone of inhibition at 200 µg/disc (Pseudomonas aeruginosa [4]) was 8 mm, the zone of inhibition at 200 µg/disc (Staphylococcus aureus [5]) was 15 mm and the zone of inhibition at 200 µg/disc (Salmonella typhimurium [6]) was 9 mm. For the same molecule, the zone of inhibition at 200 µg/disc (Escherichia coli [7]) was 12 mm, the MIC (Salmonella typhimurium [8]) was 12.5 µg/mL and the MIC (Pseudomonas aeruginosa [9]) was 25 µg/mL. It also gave an MIC (Staphylococcus aureus [10]) of 250 µg/mL and an MIC (Escherichia coli [11]) of 25 µg/mL.
